Measured values reported in ChEMBL document CHEMBL1131215, “Anhydrolide macrolides. 1. Synthesis and antibacterial activity of 2,3-anhydro-6-O-methyl 11,12-carbamate erythromycin A analogues” (1998).
In brackets after ≈: the same amount, converted by molar mass.

Assays:
Type in all cases: functional
Streptococcus pyogenes [1] = experiment: In vitro antibacterial activity against PIU 2548 strain of Streptococcus pyogenes
Procedure, shortened: (§1)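 MIC determined by standard agar dilution; values in μg/mL.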

[2] = In vitro antibacterial activity against A-5278 strain of Staphylococcus aureus; procedure, shortened: as §1
Staphylococcus aureus [3] = experiment: In vitro antibacterial activity against A5177 strain of Staphylococcus aureus; procedure, shortened: as §1
Streptococcus pyogenes [4] = experiment: In vitro antibacterial activity against 930 strain of Streptococcus pyogenes; procedure, shortened: as §1
Haemophilus influenzae = experiment: In vitro antibacterial activity against DILL strain of Haemophilus influenzae.; procedure, shortened: as §1
Staphylococcus aureus [5] = experiment: In vitro antibacterial activity against 6538P strain of Staphylococcus aureus; procedure, shortened: as §1
Streptococcus pneumoniae [6] = experiment: In vitro antibacterial activity against ATCC 6303 strain of Streptococcus pneumoniae; procedure, shortened: as §1
Streptococcus pneumoniae [7] = experiment: In vitro antibacterial activity against 5649 strain of Streptococcus pneumoniae; procedure, shortened: as §1
Streptococcus pneumoniae [8] = experiment: In vitro antibacterial activity against 5979 strain of Streptococcus pneumoniae; procedure, shortened: as §1
[9] = Streptococcus pneumoniae, ATCC 6303

Structure (SMILES) | MIC (Streptococcus pyogenes [1]; Streptococcus pyogenes) | MIC (Staphylococcus aureus [3]; Staphylococcus aureus) | MIC (Streptococcus pyogenes [4]; Streptococcus pyogenes) | MIC (Haemophilus influenzae) | MIC (Staphylococcus aureus [5]; Staphylococcus aureus) | MIC (Streptococcus pneumoniae [6]; [9]) | MIC (Streptococcus pneumoniae [7]; Streptococcus pneumoniae) | other results
CC[C@H]1OC(=O)/C(C)=C/[C@H](C)[C@@H](O[C@@H]2O[C@H](C)C[C@H](N(C)C)[C@H]2O)[C@@](C)(OC)C[C@@H](C)C(=O)[C@H](C)[C@H]2N(CCCCc3ccccc3)C(=O)O[C@]12C | 0.39 µg/mL (≈ 0.535 µM) | 0.39 µg/mL (≈ 0.535 µM) | 12.5 µg/mL (≈ 17.1 µM) | 32 µg/mL (≈ 43.9 µM) | 0.39 µg/mL (≈ 0.535 µM) |  |  | MIC ([2]; Staphylococcus aureus): 50 µg/mL (≈ 68.6 µM)
CC[C@H]1OC(=O)/C(C)=C/[C@H](C)[C@@H](O[C@@H]2O[C@H](C)C[C@H](N(C)C)[C@H]2O)[C@@](C)(OC)C[C@@H](C)C(=O)[C@H](C)[C@H]2N(CCc3ccc(Oc4ccccc4)cc3)C(=O)O[C@]12C (stereo in doubt; 15) |  |  |  |  |  |  |  | MIC (Streptococcus pyogenes [1]): 3.1 µg/mL (≈ 3.91 µM); MIC [2]: 12.5 µg/mL (≈ 15.8 µM); MIC (Streptococcus pneumoniae [6]): 4 µg/mL (≈ 5.04 µM); MIC (Streptococcus pneumoniae [7]): 8 µg/mL (≈ 10.1 µM); MIC (Staphylococcus aureus [3]): 25 µg/mL (≈ 31.5 µM); MIC (Streptococcus pyogenes [4]): 6.2 µg/mL (≈ 7.82 µM); MIC (Staphylococcus aureus [5]): 25 µg/mL (≈ 31.5 µM)
CC[C@H]1OC(=O)/C(C)=C/[C@H](C)[C@@H](O[C@@H]2O[C@H](C)C[C@H](N(C)C)[C@H]2O)[C@@](C)(OC)C[C@@H](C)C(=O)[C@H](C)[C@H]2N(CCc3ccc(N)cc3)C(=O)O[C@]12C | 0.2 µg/mL (≈ 0.279 µM) | 0.78 µg/mL (≈ 1.09 µM) |  | 32 µg/mL (≈ 44.7 µM) | 1.56 µg/mL (≈ 2.18 µM) | 0.5 µg/mL (≈ 0.698 µM) | 2 µg/mL (≈ 2.79 µM) | 
CC[C@H]1OC(=O)/C(C)=C/[C@H](C)[C@@H](O[C@@H]2O[C@H](C)C[C@H](N(C)C)[C@H]2O)[C@@](C)(OC)C[C@@H](C)C(=O)[C@H](C)[C@H]2N(CCc3ccc(O)cc3)C(=O)O[C@]12C | 0.39 µg/mL (≈ 0.544 µM) | 0.78 µg/mL (≈ 1.09 µM) |  | 16 µg/mL (≈ 22.3 µM) | 0.78 µg/mL (≈ 1.09 µM) | 0.125 µg/mL (≈ 0.174 µM) | 0.5 µg/mL (≈ 0.697 µM) | 
CC[C@H]1OC(=O)/C(C)=C/[C@H](C)[C@@H](O[C@@H]2O[C@H](C)C[C@H](N(C)C)[C@H]2O)[C@@](C)(OC)C[C@@H](C)C(=O)[C@H](C)[C@H]2N(CCNCc3ccccc3)C(=O)O[C@]12C | 3.1 µg/mL (≈ 4.25 µM) |  | 50 µg/mL (≈ 68.5 µM) | > 64 µg/mL | 6.2 µg/mL (≈ 8.49 µM) | 0.03 µg/mL (≈ 0.0411 µM) | 2 µg/mL (≈ 2.74 µM) | 
CC[C@H]1OC(=O)/C(C)=C/[C@H](C)[C@@H](O[C@@H]2O[C@H](C)C[C@H](N(C)C)[C@H]2O)[C@@](C)(OC)C[C@@H](C)C(=O)[C@H](C)[C@H]2N(CCCc3cnc4ccccc4c3)C(=O)O[C@]12C | 0.39 µg/mL (≈ 0.509 µM) |  |  | 32 µg/mL (≈ 41.8 µM) | 1.56 µg/mL (≈ 2.04 µM) | 0.25 µg/mL (≈ 0.326 µM) | 4 µg/mL (≈ 5.22 µM) | 
CCOCCCN1C(=O)O[C@]2(C)[C@@H](CC)OC(=O)/C(C)=C/[C@H](C)[C@@H](O[C@@H]3O[C@H](C)C[C@H](N(C)C)[C@H]3O)[C@@](C)(OC)C[C@@H](C)C(=O)[C@H](C)[C@@H]12 | 0.39 µg/mL (≈ 0.571 µM) | 1.56 µg/mL (≈ 2.28 µM) |  |  | 1.56 µg/mL (≈ 2.28 µM) | 0.25 µg/mL (≈ 0.366 µM) | 2 µg/mL (≈ 2.93 µM) | 
CC[C@H]1OC(=O)/C(C)=C/[C@H](C)[C@@H](O[C@@H]2O[C@H](C)C[C@H](N(C)C)[C@H]2O)[C@@](C)(OC)C[C@@H](C)[C@@H]2NCCN3C(=O)O[C@@]1(C)[C@H]3[C@H]2C | 1.56 µg/mL (≈ 2.5 µM) | 6.2 µg/mL (≈ 9.94 µM) |  | > 64 µg/mL | 12.5 µg/mL (≈ 20 µM) | 1 µg/mL (≈ 1.6 µM) | 2 µg/mL (≈ 3.21 µM) | MIC (Streptococcus pneumoniae [8]): > 64 µg/mL
CC[C@H]1OC(=O)/C(C)=C/[C@H](C)[C@@H](O[C@@H]2O[C@H](C)C[C@H](N(C)C)[C@H]2O)[C@@](C)(OC)C[C@@H](C)C(=O)[C@H](C)[C@H]2N(CCCN(C)c3ccccc3)C(=O)O[C@]12C | 0.39 µg/mL (≈ 0.524 µM) |  |  | > 64 µg/mL | 6.2 µg/mL (≈ 8.33 µM) | < 0.004 µg/mL | < 0.004 µg/mL | 
CC[C@H]1OC(=O)/C(C)=C/[C@H](C)[C@@H](O[C@@H]2O[C@H](C)C[C@H](N(C)C)[C@H]2O)[C@@](C)(OC)C[C@@H](C)C(=O)[C@H](C)[C@H]2NC(=O)O[C@@]21C (stereo in doubt; 7) |  |  |  |  |  |  |  | MIC (Streptococcus pyogenes [1]): 6.2 µg/mL (≈ 10.4 µM); MIC (Staphylococcus aureus [5]): 25 µg/mL (≈ 41.9 µM)
CC[C@H]1OC(=O)[C@H](C)[C@@H](O[C@H]2C[C@@](C)(OC)[C@@H](O)[C@H](C)O2)[C@H](C)[C@@H](O[C@@H]2O[C@H](C)C[C@H](N(C)C)[C@H]2O)[C@](C)(O)C[C@@H](C)C(=O)[C@H](C)[C@@H](O)[C@]1(C)O [ERYTHROMYCIN] | 3.1 µg/mL (≈ 4.22 µM) | 3.1 µg/mL (≈ 4.22 µM) |  | 4 µg/mL (≈ 5.45 µM) | 0.2 µg/mL (≈ 0.273 µM) |  | 8 µg/mL (≈ 10.9 µM) | MIC (Streptococcus pneumoniae [6]): 0.06 µg/mL (≈ 0.0818 µM)
CC[C@H]1OC(=O)/C(C)=C/[C@H](C)[C@@H](O[C@@H]2O[C@H](C)C[C@H](N(C)C)[C@H]2O)[C@@](C)(OC)C[C@@H](C)C(=O)[C@H](C)[C@H]2N(Cc3ccccc3)C(=O)O[C@]12C | 0.2 µg/mL (≈ 0.291 µM) | 0.78 µg/mL (≈ 1.14 µM) |  |  | 0.78 µg/mL (≈ 1.14 µM) | 0.25 µg/mL (≈ 0.364 µM) | 2 µg/mL (≈ 2.91 µM) | 
CC[C@H]1OC(=O)/C(C)=C/[C@H](C)[C@@H](O[C@@H]2O[C@H](C)C[C@H](N(C)C)[C@H]2O)[C@@](C)(OC)C[C@@H](C)C(=O)/C(C)=C/[C@]1(C)OC(=O)NCCCOc1ccc2ccccc2c1 | 6.2 µg/mL (≈ 7.94 µM) | 3.1 µg/mL (≈ 3.97 µM) | 25 µg/mL (≈ 32 µM) |  | 6.2 µg/mL (≈ 7.94 µM) |  |  | MIC ([2]; Staphylococcus aureus): 50 µg/mL (≈ 64 µM)
CC[C@H]1OC(=O)/C(C)=C/[C@H](C)[C@@H](O[C@@H]2O[C@H](C)C[C@H](N(C)C)[C@H]2O)[C@@](C)(OC)C[C@@H](C)C(=O)[C@H](C)[C@H]2N(CCCOc3ccc(Cl)cc3)C(=O)O[C@]12C | 0.39 µg/mL (≈ 0.51 µM) |  | 12.5 µg/mL (≈ 16.3 µM) |  | 0.78 µg/mL (≈ 1.02 µM) | < 0.004 µg/mL | 0.03 µg/mL (≈ 0.0392 µM) | MIC ([2]; Staphylococcus aureus): 50 µg/mL (≈ 65.3 µM)
CC[C@H]1OC(=O)/C(C)=C/[C@H](C)[C@@H](O[C@@H]2O[C@H](C)C[C@H](N(C)C)[C@H]2O)[C@@](C)(OC)C[C@@H](C)C(=O)[C@H](C)[C@H]2N(C(C)C)C(=O)O[C@]12C | 1.56 µg/mL (≈ 2.44 µM) | 12.5 µg/mL (≈ 19.6 µM) |  |  | 12.5 µg/mL (≈ 19.6 µM) | 2 µg/mL (≈ 3.13 µM) | 2 µg/mL (≈ 3.13 µM) | 
CC[C@H]1OC(=O)/C(C)=C/[C@H](C)[C@@H](O[C@@H]2O[C@H](C)C[C@H](N(C)C)[C@H]2O)[C@@](C)(OC)C[C@@H](C)C(=O)/C(C)=C/[C@]1(C)OC(=O)OC | 25 µg/mL (≈ 40.9 µM) | 25 µg/mL (≈ 40.9 µM) | 50 µg/mL (≈ 81.7 µM) |  | 25 µg/mL (≈ 40.9 µM) |  |  | 
CC[C@H]1OC(=O)/C(C)=C/[C@H](C)[C@@H](O[C@@H]2O[C@H](C)C[C@H](N(C)C)[C@H]2O)[C@@](C)(OC)C[C@@H](C)C(=O)[C@H](C)[C@H]2N(CCCOc3ccccc3)C(=O)O[C@]12C | 0.39 µg/mL (≈ 0.534 µM) | 0.39 µg/mL (≈ 0.534 µM) | 25 µg/mL (≈ 34.2 µM) | 16 µg/mL (≈ 21.9 µM) | 0.39 µg/mL (≈ 0.534 µM) |  |  | MIC ([2]; Staphylococcus aureus): 50 µg/mL (≈ 68.4 µM)
CC[C@H]1OC(=O)/C(C)=C/[C@H](C)[C@@H](O[C@@H]2O[C@H](C)C[C@H](N(C)C)[C@H]2O)[C@@](C)(OC)C[C@@H](C)C(=O)[C@H](C)[C@H]2N(CCCOc3cccc4cccnc34)C(=O)O[C@]12C | 0.2 µg/mL (≈ 0.256 µM) |  |  | 8 µg/mL (≈ 10.2 µM) | 1.56 µg/mL (≈ 1.99 µM) | < 0.004 µg/mL | 2 µg/mL (≈ 2.56 µM) | MIC (Streptococcus pneumoniae [8]): > 16 µg/mL
CC[C@H]1OC(=O)/C(C)=C/[C@H](C)[C@@H](O[C@@H]2O[C@H](C)C[C@H](N(C)C)[C@H]2O)[C@@](C)(OC)C[C@@H](C)C(=O)[C@H](C)[C@H]2N(CCCOc3ccncc3)C(=O)O[C@]12C | 0.2 µg/mL (≈ 0.273 µM) | 0.39 µg/mL (≈ 0.533 µM) |  | 16 µg/mL (≈ 21.9 µM) | 0.39 µg/mL (≈ 0.533 µM) | 0.03 µg/mL (≈ 0.041 µM) | 1 µg/mL (≈ 1.37 µM) | 
CC[C@H]1OC(=O)/C(C)=C/[C@H](C)[C@@H](O[C@@H]2O[C@H](C)C[C@H](N(C)C)[C@H]2O)[C@@](C)(OC)C[C@@H](C)C(=O)[C@H](C)[C@H]2N(CCCc3ccccc3)C(=O)O[C@]12C (stereo in doubt; 11) |  |  | 25 µg/mL (≈ 35 µM) |  |  |  |  | MIC (Streptococcus pyogenes [1]): 6.2 µg/mL (≈ 8.67 µM); MIC (Staphylococcus aureus [3]): 25 µg/mL (≈ 35 µM); MIC (Staphylococcus aureus [5]): 25 µg/mL (≈ 35 µM)
C=COCCCN1C(=O)O[C@]2(C)[C@@H](CC)OC(=O)/C(C)=C/[C@H](C)[C@@H](O[C@@H]3O[C@H](C)C[C@H](N(C)C)[C@H]3O)[C@@](C)(OC)C[C@@H](C)C(=O)[C@H](C)[C@@H]12 | 0.39 µg/mL (≈ 0.573 µM) | 3.1 µg/mL (≈ 4.55 µM) |  | 64 µg/mL (≈ 94 µM) | 3.1 µg/mL (≈ 4.55 µM) | 0.5 µg/mL (≈ 0.734 µM) | 2 µg/mL (≈ 2.94 µM) | 
CC[C@H]1OC(=O)/C(C)=C/[C@H](C)[C@@H](O[C@@H]2O[C@H](C)C[C@H](N(C)C)[C@H]2O)[C@@](C)(OC)C[C@@H](C)C(=O)[C@H](C)[C@H]2N(CCc3ccc(OCc4ccccc4)c(OCc4ccccc4)c3)C(=O)O[C@]12C |  |  |  |  |  | 1 µg/mL (≈ 1.1 µM) | 4 µg/mL (≈ 4.38 µM) | MIC (Streptococcus pneumoniae [8]): 8 µg/mL (≈ 8.76 µM)
